Results gathered from unrelated publications.
Lines come from different studies, so protocols differ. pEC50, pIC50: −log10 of the molar value.
Cell line: MCF7
Effect on: cell growth or viability

Structure (SMILES) | test | conditions | quantity | value
O=C(NCc1cn(Cc2ccc(Br)cc2)nn1)Nc1ccc(Cl)cc1 | CCK-8 | 50 µM, 48 h | viability | 89.8%
COc1ccc(NC(=O)NCc2cn(Cc3ccc(C)cc3)nn2)cc1 | CCK-8 | 50 µM, 48 h | viability | 97.7%
O=C(Nc1cccc(-c2cn(Cc3ccc(Cl)cc3)nn2)c1)Nc1ccccc1Br | CCK-8 | 50 µM, 72 h | viability | 69.6%
CN(C)CCNC(=O)c1ccc(-c2nc3ccc4[nH]ncc4c3c3c2CCCCC3)c(F)c1 |  | 72 h | GI50 | 3310 nM
O=C(NCc1cn(Cc2ccc(Br)cc2)nn1)Nc1ccccc1Br | CCK-8 | 50 µM, 48 h | viability | 84.7%
CCCS(=O)(=O)Oc1ccc(C=NNC(=O)c2nc3ccccc3s2)cc1 | MTT | 100 µM, 48 h | cell death | 46.6%
COCCC(=O)Nc1ccccc1/N=c1\cc(-c2ccc3nc(N)oc3c2)oc2ccccc12 | CCK-8 | 1 µM | inhibition | 7.99%
CN(C)CCNC(=O)c1ccc(-c2nc3ccc4[nH]ncc4c3c3c2CCCC3)cc1 |  | 72 h | GI50 | 3340 nM
O=C(Nc1cccc(-c2cn(Cc3ccc(Br)cc3)nn2)c1)Nc1ccccc1Br | CCK-8 | 50 µM, 72 h | viability | 76.8%
COc1ccc(NC(=O)Nc2cccc(-c3cn(Cc4ccc(Br)cc4)nn3)c2)cc1 | CCK-8 | 50 µM, 48 h | viability | 95.6%
NCCC(=O)Nc1ccccc1/N=c1\cc(-c2ccc3nc(N)oc3c2)oc2ccc(O)cc12 | CCK-8 | 1 µM | inhibition | 12.1%
O=C(NCc1cn(Cc2ccc(Cl)cc2)nn1)Nc1ccccc1Br | CCK-8 | 50 µM, 48 h | viability | 84.4%
COc1ccc(NC(=O)Nc2cccc(-c3cn(Cc4cccc(Cl)c4)nn3)c2)cc1 | CCK-8 | 50 µM, 72 h | viability | 101%
COc1cccc2c1C(=O)c1c(O)c3c(c(O)c1C2=O)C[C@@](O)(C(=O)CO)C[C@@H]3O[C@H]1C[C@H](N)[C@H](O)[C@H](C)O1 | MTT | 48 h | pIC50 | 6.30
COc1ccc(NC(=O)Nc2ccc(-c3cn(Cc4ccc(C)cc4)nn3)cc2)cc1 | CCK-8 | 50 µM, 72 h | viability | 87.4%
COc1ccc2/c(=N/c3ccccc3NC(=O)N3CCOCC3)cc(-c3ccc4c(c3)OCCO4)oc2c1 | CCK-8 | 1 µM | inhibition | 7.65%
CCc1nc(C(N)=O)c(Nc2ccc(N3CCC(N4CCN(C)CC4)CC3)c(OC)c2)nc1NC1CCOCC1 |  | 72 h | GI50 | 406 nM
COc1cc(C=NNC(=O)c2nc3ccccc3s2)ccc1OS(C)(=O)=O | MTT | 100 µM, 48 h | cell death | 49.1%
NCCC(=O)Nc1cccc(/N=c2\cc(-c3ccc4c(c3)OCO4)oc3ccccc23)c1 | CCK-8 | 1 µM | inhibition | 15.7%

Structure (SMILES) | test | conditions | quantity | value
O=C(NCc1cn(Cc2cccc(Cl)c2)nn1)Nc1ccc(Cl)cc1 | CCK-8 | 50 µM, 72 h | viability | 87.2%
CCCS(=O)(=O)Oc1cc(C=NNC(=O)c2nc3ccccc3s2)ccc1OC | MTT | 100 µM, 48 h | cell death | 26.3%
C[C@H](Nc1ccc2c(c1)OCCn1cc(N3C(=O)OC[C@H]3C(F)F)nc1-2)C(N)=O | ATP luminescence | 5 days | pEC50 | 6.89
CC(C)C[C@@H](NC(=O)[C@H](C)NC(=O)CNC(=O)[C@@H](NC=O)C(C)C)C(=O)N[C@@H](C)C(=O)N[C@@H](C(=O)N[C@H](C(=O)N[C@@H](C(=O)N[C@@H](Cc1c[nH]c2ccccc12)C(=O)N[C@H](CC(C)C)C(=O)N[C@@H](Cc1c[nH]c2ccccc12)C(=O)N[C@H](CC(C)C)C(=O)N[C@@H](Cc1c[nH]c2ccccc12)C(=O)N[C@@H](C(=O)N[C@@H](Cc1c[nH]c2ccccc12)C(=O)NCCO)C(C)C)[C@H](C)O)C(C)C)C(C)C | SRB | 48 h | GI50 | 397 nM
COc1ccc(NC(=O)Nc2ccc(-c3cn(Cc4ccc(Cl)cc4)nn3)cc2)cc1 | CCK-8 | 50 µM, 48 h | viability | 95.1%
NCC(=O)Nc1ccccc1/N=c1\cc(-c2ccc3c(c2)OCO3)oc2c(N)cccc12 | CCK-8 | 1 µM | inhibition | 7.42%
COc1ccc(NC(=O)NCc2cn(Cc3ccc(Br)cc3)nn2)cc1 | CCK-8 | 50 µM, 72 h | viability | 89.2%
O=C(NN=Cc1ccc(O)cc1)c1nc2ccccc2s1 | MTT | 100 µM, 48 h | cell death | 38.1%
O=C(Nc1ccccc1/N=c1\cc(-c2ccc3c(c2)OCO3)oc2ccccc12)N1CCNCC1 | CCK-8 | 1 µM | inhibition | 13.5%
CCOc1ccc(C(=O)CC(SCc2ccc(Cl)cc2)C(=O)OC)cc1 (stereo not shown) | MTT | 48 h | pEC50 | 4.40
NCCC(=O)Nc1ccc(/N=c2\cc(-c3ccc4c(c3)OCO4)oc3ccccc23)cc1 | CCK-8 | 1 µM | inhibition | 6.42%
CC(C)(C)c1cc(NC(=O)Nc2ccc(-c3cn4c(n3)sc3cc(OCCN5CCOCC5)ccc34)cc2)no1 |  | 72 h | GI50 | > 10000 nM
O=C(Nc1ccc(-c2cn(Cc3ccc(Cl)cc3)nn2)cc1)Nc1ccccc1Br | CCK-8 | 50 µM, 72 h | viability | 104%
Cc1n[nH]c2ccc3nc(-c4ccc(C(=O)NCCN(C)C)cc4)c4c(c3c12)CCCC4 |  | 72 h | GI50 | 2400 nM
COc1ccc(NC(=O)Nc2ccc(-c3cn(Cc4ccc(Br)cc4)nn3)cc2)cc1 | CCK-8 | 50 µM, 72 h | viability | 105%
O=C(NCc1cn(Cc2ccc(Cl)cc2)nn1)Nc1ccc(Cl)cc1 | CCK-8 | 50 µM, 72 h | viability | 83.3%
NCCCCC(=O)Nc1ccccc1/N=c1\cc(-c2ccc3c(c2)OCO3)oc2ccccc12 | CCK-8 | 1 µM | inhibition | -4.92%
COc1ccc(NC(=O)NCc2cn(Cc3ccc(Cl)cc3)nn2)cc1 | CCK-8 | 50 µM, 72 h | viability | 95.3%
